Screening data: PubChem, several laboratories
Only some compounds are listed: those with a hit (about 1.2% of all), similar ones and a draw of the others.
CSN deneddyl inh = inhibitors of CSN-mediated cullin deneddylation, primary screen, biochemical, fluorescence polarization, uHTS | COP9 signalosome complex subunit 5 (Homo sapiens), Q92905 | Purified CSN, SCF-Nedd8-OG deneddylation | inhibition, % at 12.5 µM | 360,000 compounds, 0.38% hits | AID 651999, 2013;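 active = pattern-corrected inhibition above about 35%, with an unprinted fluorescence ratio check between 0.5 and 1.5, limit read from the data, passing the limit was not always enough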
Target sequence (Q92905 whole entry, looked up, one chain of several): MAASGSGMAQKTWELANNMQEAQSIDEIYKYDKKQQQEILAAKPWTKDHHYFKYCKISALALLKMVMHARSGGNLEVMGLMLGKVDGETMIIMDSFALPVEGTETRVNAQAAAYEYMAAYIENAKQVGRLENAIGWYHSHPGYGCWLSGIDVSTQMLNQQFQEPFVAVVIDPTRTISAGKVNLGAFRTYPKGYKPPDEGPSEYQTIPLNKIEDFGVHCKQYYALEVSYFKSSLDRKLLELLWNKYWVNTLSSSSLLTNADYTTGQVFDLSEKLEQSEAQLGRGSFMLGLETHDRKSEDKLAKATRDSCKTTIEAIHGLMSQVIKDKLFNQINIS
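Schedule: reaction 90 min, room temperature / Assay system: HEK293T-derived human Csn5 enzyme / Input: Csn5 at 0.24 nM final / Measure: inhibition of Csn5 cleavage, % / Control set: substrate-only high control, full reaction low control / Technique: fluorescence polarization of the substrate / Buffer or medium: Tris/NaCl/DTT buffer, pH 7.5 / Reagent: SCFSkp2-Nedd8OG substrate at 10 nM final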
HNF4A DNA FP = change in binding of human HNF4A to DNA, primary screen, biochemical, fluorescence polarization, FITC-DNA; Hepatocyte nuclear factor 4-alpha (Homo sapiens), P41235; activity change, % at 10 µM; 1 h; 360,000 compounds, 0.3% hits; in the data active = activity change above about 30%, passing the limit was not always enough
Rtt109 HAT inh = inhibitors of C. albicans Rtt109/Vps75 HAT, primary screen, biochemical, ThioGlo CoA-SH fluorescence, plate reader; purified Rtt109/Vps75, 4 h; inhibition, % at 34.9 µM; 330,000 compounds, 0.16% hits; AID 540336, 2011;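 active = inhibition of at least 50% in every replicate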
Target sequence (Q5AAJ8 whole entry, looked up): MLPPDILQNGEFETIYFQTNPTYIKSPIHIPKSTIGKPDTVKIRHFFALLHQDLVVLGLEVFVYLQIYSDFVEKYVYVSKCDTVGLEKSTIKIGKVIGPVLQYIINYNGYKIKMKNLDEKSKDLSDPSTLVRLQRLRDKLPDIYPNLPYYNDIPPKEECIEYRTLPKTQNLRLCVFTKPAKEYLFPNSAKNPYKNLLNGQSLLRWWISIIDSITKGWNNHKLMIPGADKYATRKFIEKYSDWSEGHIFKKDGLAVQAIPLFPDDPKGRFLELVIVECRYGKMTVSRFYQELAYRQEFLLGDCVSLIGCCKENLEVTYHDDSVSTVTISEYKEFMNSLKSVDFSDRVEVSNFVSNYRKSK
TPT1 inh = Candida albicans TPT1 enzyme inhibitors, primary screen, biochemical, fluorescence polarization; tRNA 2'-phosphotransferase TPT1 (Candida albicans SC5314); recombinant caTPT1, FP RNA substrate dephosphorylation; inhibition, % at 5 µM; 300,000 compounds, 0.81% hits;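 active = inhibition above the mean of all tested compounds plus 3 SD, set per screening campaign, cut at about 24% in these data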
Each line names hits and unclear results; the compound was inactive in the other large screens; ! = a repeat was not active.

Cc1ccc(S(=O)(=O)CC(=O)Nc2ccc(Cl)cn2)cc1	HNF4A DNA FP 34
Cn1ccc2c(N(Cc3ccccc3)Cc3ccccc3)cc3c(c21)C1CCC3O1 (centres undefined)	CSN deneddyl inh 84.4 (no result: Rtt109 HAT inh, TPT1 inh)
CC1(C(=O)O)Sc2[nH]c(=O)sc2C2c3ccccc3OC(=O)C21 (centres undefined)	HNF4A DNA FP 39.1
COc1cc(Nc2ncnc(N)n2)cc(OC)c1OC	none
Cc1cc(=O)oc2c(C)c(OC(C)C(=O)NCCN3CCOCC3)ccc12 (centres undefined)	none
CCOc1cc(C2C(C#N)=C(N)SC(N)=C2C#N)ccc1OCCN1CCOCC1	TPT1 inh 46 (no result: Rtt109 HAT inh)
CCCN(CC1CC1)C(=S)Nc1ccc(C(C)=O)cc1	none
Cc1cccc(CNc2ccc(S(=O)(=O)N3CCCCC3)cc2)c1	CSN deneddyl inh 62 (no result: TPT1 inh)
O=C(CCCSc1nc2ccccc2[nH]1)NC1CCCCC1	Rtt109 HAT inh 56
C#CCOCCOCCOCCNc1nc(N2CCN(C(=O)C([C@@H](C)O)n3cc([C@@H](N)CCCCN)nn3)CC2)nc(N2CCN(C(=O)[C@H](CCCCN)n3cc([C@@H](N)CC(N)=O)nn3)CC2)n1 (some centres undefined)	Rtt109 HAT inh 90.9 (no result: TPT1 inh)
O=C(O)C1Nc2c(C(=O)N3CCOCC3)cccc2C2C=CCC12 (centres undefined)	CSN deneddyl inh 35.3
NC(CSC(c1ccccc1)(c1ccccc1)c1ccc2c(c1)OCO2)C(=O)O (centres undefined)	none (no result: Rtt109 HAT inh, TPT1 inh)
Cc1ccc(NC(=O)COC(=O)Cc2c[nH]c3ccccc23)cc1	none (no result: Rtt109 HAT inh, TPT1 inh)
CC(O)(c1cccnc1)c1nc(-c2cccc(C#N)c2)cs1 (centres undefined)	none (no result: Rtt109 HAT inh, TPT1 inh)
CC(C)C[C@@H]1CN=C(N)N1C[C@@H]1CCCN1C[C@H](C)N1C[C@@H](Cc2ccccc2)N(CCc2ccc(Cl)c(Cl)c2)C1=N	Rtt109 HAT inh 75 (no result: TPT1 inh)
CC(C)C[C@H]1CN(CCCC[C@@H]2CNC(=O)C(=O)N2CCc2ccccc2)C(=O)C(=O)N1CCC1CCCCC1	none (no result: Rtt109 HAT inh, TPT1 inh)
Cc1nc2ccccc2c(=O)n1/N=C/C=C/c1ccccc1	none
Cc1c(S(=O)(=O)N2CCCCC2)c(=O)n(C)c(=O)n1C	CSN deneddyl inh 63.9
COC(=O)c1cc(S(=O)(=O)N2c3ccccc3CC2C)cn1C (centres undefined)	CSN deneddyl inh 38
Cc1ccc(NS(=O)(=O)c2ccc(C(=O)Nc3nncs3)cc2)cc1	none (no result: TPT1 inh)
CCCCC12CN3CCN(CC(C3)/C1=N\NC(=O)Nc1ccccc1)C2	CSN deneddyl inh 41.9
COc1ccc(C)cc1NC(=O)COC(=O)c1c(-c2ccccc2)noc1C	none (no result: Rtt109 HAT inh, TPT1 inh)
Cc1ccc(C(=O)N2CCN(c3ccc4c(c3)C3CC4CCN3C(=O)OCc3ccccc3)CC2)cc1 (centres undefined)	none (no result: Rtt109 HAT inh, TPT1 inh)
CCOC(=O)C1CCN(c2nc(N)c3c(N)nc(SCC(=O)O)cc3c2C#N)CC1	Rtt109 HAT inh 68 (no result: TPT1 inh)
COC(=O)c1cc(S(=O)(=O)N2CCN(c3ccccc3OC)CC2)cn1C	none
COc1cc(C(=O)NCCCc2nc3ccccc3n2Cc2cc(C)ccc2C)cc(OC)c1OC	HNF4A DNA FP 37.0
CCOC(=O)C1=C[C@@H](c2ccccc2)N(S(=O)(=O)c2ccc(C)cc2)[C@H]1c1ccc(F)cc1	none (no result: Rtt109 HAT inh, TPT1 inh)
COC(=O)[C@@]1(Cc2ccc(F)cc2)[C@H]2c3cc(C(=O)N(C)C)n(Cc4cc(C)n(C)n4)c3C[C@H]2CN1C(=O)c1ccccc1	CSN deneddyl inh 102 (no result: Rtt109 HAT inh, TPT1 inh)
COc1cc(-c2cc(C(=O)Nc3ccc(O)cc3)c3ccccc3n2)cc(OC)c1OC	none
CCCNC(=O)C1(O)c2cc(Br)ccc2NC(=O)N1c1ccc(Cl)cc1 (centres undefined)	none
CCCCCCCC1CC(CSc2ncn[nH]2)OC1=O (centres undefined)	CSN deneddyl inh 53.9
CC(=O)N1c2ccc(S(=O)(=O)N(C)C3CCCCC3)cc2CC1C (centres undefined)	none
O=C(N/N=C/C=C/c1ccc2c(c1)OCO2)c1ccc([N+](=O)[O-])cc1	none
CCCCOc1ccc(C(=O)Nc2ccc(OCC(=O)N3CCOCC3)cc2)cc1	none
COc1ccc(C2=NN(C(=O)c3cccc([N+](=O)[O-])c3)C(c3cccc([N+](=O)[O-])c3)C2)cc1 (centres undefined)	none
COc1cccc(/C=C2/NC(=O)N(CC(=O)Nc3ccc(C)cc3)C2=O)c1OCc1cccc(C(=O)O)c1	CSN deneddyl inh 36.9
Cc1ccc(NC(=O)CN2C(=O)N/C(=C/c3ccccc3OCc3cccc(C(=O)O)c3)C2=O)cc1	CSN deneddyl inh 72.0
COc1ccc2cc(C3(C)NC(=O)N(CC(=O)N4CCCCC4)C3=O)ccc2c1 (centres undefined)	none (no result: TPT1 inh)
Cc1ccc(OCC(=O)NCCCNC(=O)c2ccccn2)cc1C	none
C#CCOCCOCCOCCNc1nc(N2CCN(C(=O)CCCCCCCCCCNC(=O)[C@H]([C@@H](C)CC)n3cc(CCCCN=C(N)N)nn3)CC2)nc(N2CCN(C(=O)CCCCCCCCCCNC(=O)[C@H](CO)n3cc(CCCCCN)nn3)CC2)n1	CSN deneddyl inh 105.9, Rtt109 HAT inh 87.1
COc1ccccc1CNS(=O)(=O)c1ccc(-c2cnc(C3CC3)o2)cc1	none
Cc1cccc(NC(=O)CSCC(=O)Nc2ccc(S(=O)(=O)N3CCCC3)cc2)c1	none
CCCCNC(=O)c1[nH]c(C)c(C(C)=O)c1C	HNF4A DNA FP 34
CCOC(=O)Cn1c(-c2ccc(OC)cc2)c(-c2ccc(OC)cc2)nnc1=O	HNF4A DNA FP 33
COc1ccccc1OCC(O)CN1CCN(C(=O)c2ccccc2)CC1 (centres undefined)	none
CC1CC(C)CN(S(=O)(=O)c2ccc(C(=O)N3CCOCC3)cc2)C1 (centres undefined)	none
C#CCOCCOCCOCCNc1nc(N2CCN(C(=O)[C@H](Cc3cc4ccccc4[nH]3)n3cc([C@@H](N)C(C)CC)nn3)CC2)nc(N2CCN(C(=O)[C@H](CCCCN)n3cc([C@@H](N)CO)nn3)CC2)n1 (some centres undefined)	none (no result: CSN deneddyl inh, HNF4A DNA FP, Rtt109 HAT inh)
COc1cccc(OC)c1-c1nn2c(-c3cc(-c4ccccc4)n[nH]3)nnc2s1	HNF4A DNA FP 224.7
Cc1ccc(CNC(=O)c2nnn(CC(=O)Nc3cccc(C)c3C)c2N)cc1	CSN deneddyl inh 36
O=C(/C=C/Nc1ccc([N+](=O)[O-])cc1Br)c1cccc2ccccc12	Rtt109 HAT inh 51.2
COC(=O)C1CCN(S(=O)(=O)c2c(C)n(C)c(=O)n(C)c2=O)CC1	none
CC1Cc2ccccc2N1S(=O)(=O)c1cccs1 (centres undefined)	CSN deneddyl inh 57, HNF4A DNA FP 115
CCc1ccc(-c2nc(CS(=O)CC(=O)NCc3ccc4c(c3)OCO4)c(C)o2)cc1 (centres undefined)	none
CCOC(=O)c1c(CSc2ccccc2)n(C)c2cc(Br)c(OCC(O)CNC(CO)(CO)CO)cc12 (centres undefined)	CSN deneddyl inh 71
CCOc1ccc(-c2c(C#N)c(N)nc3sc(C(=O)c4ccccc4)c(N)c23)cc1	HNF4A DNA FP 39.9
O=C(CCNC(=O)C1CCN(S(=O)(=O)c2ccccc2)CC1)NCc1cccc(C(F)(F)F)c1	HNF4A DNA FP 38
CC[N+](CC)=N/N=C1\C=CC[N+]([O-])=C1	none (no result: Rtt109 HAT inh, TPT1 inh)
O=C(COc1ccc(Cl)cc1)NCCNC(=O)c1ccccn1	HNF4A DNA FP 55.5
Cc1ccc(-c2nc3ncccn3c2Nc2ccc3c(c2)OCCO3)o1	HNF4A DNA FP 38
CN(C)/N=C/C=C1\CCC/C(=C\c2ccc(F)c(F)c2)C1=O	none
CC1CCCC(NS(=O)(=O)c2cccc3nsnc23)C1C (centres undefined)	Rtt109 HAT inh 55
O=c1[nH]c2ccc(S(=O)(=O)Nc3ccc(Cl)cc3)cc2[nH]1	none
